Screens: PubChem BioAssay, several laboratories
This is a sample that favours compounds with a hit; in the whole collection about 9.2% have one here.
Dynein transport: inhibitors of GR-EGFP nuclear translocation, primary screen, dynein cargo transport inhibitor project, imaging, high-content, 3617.4 mouse cells. 0.47% of 220,000 active. AID 1381, 2008. test concentration mostly 20 µM; stimulated with dexamethasone, 1 µM; active compounds read low. z-score, hits read low;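 active means plate z-score of nuclear minus cytoplasmic receptor signal below a set negative limit, without overly bright fluorescence or cell loss, cut at about -3.5 in these data, passing the limit was not always enough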;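 further: z-score of nuclear minus cytoplasmic ring GR-EGFP intensity difference per well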
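Buffer or medium – tet-free medium with charcoal-stripped serum · Signal – automated 10x imaging of fixed Hoechst-stained cells · Also added – dexamethasone agonist, 1.0 µM final, for 30 min · Incubation – induction 48 h, compound 1 h, agonist 30 min · Read-out – GR-EGFP nuclear translocation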
Autophagy mod: autophagy modulators in MEF cells, primary screen, imaging, high-content, MEF GFP-LC3 | MEF GFP-LC3 puncta imaging; test concentration mostly 10 µM | calls only at 10 µM (by protocol) | 0.98% of 190,000 active | AID 463193, 2010;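 active means percentage of spot-positive cells more than 3 SD above its plate mean, without a fluorescence outlier flag or 80% toxicity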
HCT116 bCat-KO: primary screen for growth suppressors in beta-catenin knockout HCT116 cells (colon tumor, human); viability, % at 10 µM; AID 818, 2007; HCT116 beta-catenin knockout viability, CellTiter-Glo, 60 h; active compounds read low; 1.5% of 140,000 active;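 active means viability at or under a set limit, the compound median less 4 SD, cut at about 6% in these data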
PTEN del growth: growth suppression of PTEN-null HCT116, primary screen, cell-based, CellTiter-Glo | AID 827, 2007 | HCT116 PTEN-null viability, 60 h; active compounds read low | 1.2% of 140,000 active | viability, % at 10 µM;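 active means viability at or below a set limit, 4 SD under the median of all tested compounds, cut at about 3.7% in these data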;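 further: PTEN knockout HCT116 line with beta catenin targeted HCT116 as companion control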
Lmaj promast: Leishmania major promastigote growth inhibition, primary screen; Leishmania major promastigotes, resazurin fluorescence viability; inhibition, % at 10 µM; 9% of 200,000 active; in the data active means inhibition above about 50%;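 further: promastigotes grown with compound for 44 hours at 28 °C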
Large screens that a line does not name were inactive.

O=C(CCC1CCCN(C(=O)c2ccoc2)C1)NCc1ccccc1F (stereo not drawn)	none (no result: HCT116 bCat-KO, PTEN del growth)
CC(C)(C)c1ccc(C(=O)C=[N+]=[N-])cc1	none
COc1cc(CNCC(C)C)c(Br)cc1OCC(=O)NCc1ccccc1	Lmaj promast 95.8
CC(=O)c1c(C)[nH]c(C(=O)OCn2nnc3ccccc3c2=O)c1C	none
COC(=O)c1sc(NC(=O)CSc2n[nH]c(N)n2)c(C(=O)OC)c1C	none (no result: HCT116 bCat-KO, PTEN del growth)
Fc1ccc(C(c2nnnn2C2CCCC2)N(Cc2ccco2)CC2CCCO2)cc1 (stereo not drawn)	Lmaj promast 78
CCOP(=O)(OCC)c1nc(-c2cccc3ccccc23)oc1NCc1ccc(OC)cc1	Lmaj promast 71 (no result: HCT116 bCat-KO, PTEN del growth)
Cc1ccc(OCCN2CCN(C)CC2)c([N+](=O)[O-])c1	Lmaj promast 95.1
COC(=O)c1cc(C(=O)Nc2ccc(S(=O)(=O)NC(C)(C)C)cc2)cc([N+](=O)[O-])c1	Lmaj promast 99.3
CCCCNS(=O)(=O)c1ccc2nc(-c3cccnc3)cc(C(=O)NCCCOC)c2c1	none (no result: HCT116 bCat-KO, PTEN del growth)
COc1ccc(S(=O)(=O)Nc2nc3ccccc3nc2Nc2ccc3c(c2)OCO3)cc1	none
COc1cc(C2C3=C(CCCC3=O)Nc3ccc4ncccc4c32)ccc1O (stereo not drawn)	none (no result: HCT116 bCat-KO, PTEN del growth)
O=C(Nc1ccc(O)cc1)c1ccc2c(c1)C(=O)N(Cc1ccco1)C2=O	Lmaj promast 60.6
CC(C)Cn1c(-c2ccco2)csc1=Nc1cccnc1	Lmaj promast 58
CCOc1cc(/C=N/n2cnnc2)ccc1OS(=O)(=O)c1ccc(C)cc1	Lmaj promast 79 (no result: HCT116 bCat-KO, PTEN del growth)
COc1ccccc1N1CCN(C(CNC(=O)c2ccc3c(c2)OCO3)c2cccnc2)CC1 (stereo not drawn)	Lmaj promast 94
CCCc1cc(=O)[nH]c(SCC(=O)c2ccc3c(c2)OCCO3)n1	Lmaj promast 61
O=C(/C=C/Nc1ccc(F)cc1)c1ccc(Br)cc1	none (no result: HCT116 bCat-KO, PTEN del growth)
CCCOc1ccc(Br)cc1/C=N/O	none
CCOC(=O)c1ccc(NC(=O)CCc2ccc(C)o2)cc1	none
Cn1cc(C(=O)c2ccc(F)cc2)cc1-c1nc2ccccc2n1C	Lmaj promast 71
Cc1ccc(SC(C)c2nc(-c3cccnc3)no2)cc1 (stereo not drawn)	none
Cc1cccc(OCC(=O)N/N=C/c2cc([N+](=O)[O-])ccc2N2CCOCC2)c1	Lmaj promast 87
CCCNc1c(F)c(F)c2c(C)c3ccccc3nc2c1F	Autophagy mod active
CC(OC(=O)CN1C(=O)C2C3C=CC(C4CC34)C2C1=O)C(=O)c1ccccc1 (stereo not drawn)	none (no result: Autophagy mod, HCT116 bCat-KO, PTEN del growth, Lmaj promast)
O=C(CCN1CCc2ccccc2C1)Nc1cccc(F)c1	none
Cc1ccccc1N1C(=O)C(Oc2ccc(Cl)cc2)C1CNC(C)(C)C (stereo not drawn)	Lmaj promast 87
O=C(OCn1nnc2ccccc2c1=O)c1ccc(N2CCOCC2)c([N+](=O)[O-])c1	none
COc1ccc(CCNS(=O)(=O)c2ccc3c(c2)CCN3C(=O)C2CC2)cc1OC	none
COc1cc(NC(=O)C/C(C)=N/NC(=O)c2cccc(O)c2)c(OC)cc1Cl	none
CC1CCCN(CCCNC(=O)c2cc3c(Cl)nc4ccccc4c3s2)C1 (stereo not drawn)	Lmaj promast 99.7 (no result: HCT116 bCat-KO, PTEN del growth)
Cc1ccc(NC(=O)Cc2cn(C)c3ccccc23)cc1F	none (no result: HCT116 bCat-KO, PTEN del growth)
CCOC(=O)Cc1csc(NC(=O)NC2(C(F)(F)F)Oc3ccccc3O2)n1	Lmaj promast 89.8
COc1ccccc1C1c2[nH]c3ccccc3c2CCN1Cc1cnc(C)s1 (stereo not drawn)	none (no result: HCT116 bCat-KO, PTEN del growth)
COc1ccc(/C=C/C(=O)c2ccccc2)cc1COc1ccc(F)cc1	Lmaj promast 60.3
CCOCCOC(=O)c1[nH]c2c(c1C)C(=O)CC(c1cccs1)C2 (stereo not drawn)	Autophagy mod active (no result: HCT116 bCat-KO, PTEN del growth)
COc1ccc(Cn2c(-c3ccc(C)cc3)nc3c(c(=O)c4ccccc4n3C)c2=O)cc1	Lmaj promast 88
NNC(=S)NCc1ccc2c(c1)OCO2	none
O=C(NC(=O)c1cccc(F)c1)OC[C@@H]1CCCN2CCCC[C@H]12	none (no result: Autophagy mod)
COc1ccc(-c2nc(C)sc2CC(=O)O)cc1OC	none (no result: HCT116 bCat-KO, PTEN del growth)
CCCCN(CCCC)c1nc2ccccc2nc1C(C#N)C(=O)NCCCOC (stereo not drawn)	Autophagy mod active
Fc1ccccc1-c1csc(=Nc2cccnc2)n1CCCn1ccnc1	Lmaj promast 76
O=C(N/N=C/c1ccc(F)cc1)c1ccc(OCc2ccccc2)cc1	none (no result: Autophagy mod, HCT116 bCat-KO, PTEN del growth, Lmaj promast)
CCC(=O)N(CCC(c1ccc(C)cc1)c1ccco1)Cc1ccco1 (stereo not drawn)	none (no result: Autophagy mod, HCT116 bCat-KO, PTEN del growth, Lmaj promast)
O=C1NC(=Nc2ccccc2)c2ccc([N+](=O)[O-])cc21	Lmaj promast 66.8
Cc1c(NC(=O)c2cc3nc(-c4ccc(Cl)cc4)cc(C(F)(F)F)n3n2)c(=O)n(-c2ccccc2)n1C	none
CN=C1SC(CC(=O)Nc2c(C)cccc2C)C(=O)N1/N=C/c1cccs1 (stereo not drawn)	Lmaj promast 54.6
CNc1nc(SC)nc(N(C)C#N)n1	none (no result: HCT116 bCat-KO, PTEN del growth)
COc1ccc(C2C(C#N)=C3NC(=O)c4c(sc5c4CCCCC5)N3C3=C2C(=O)CC(C)(C)C3)cc1 (stereo not drawn)	Lmaj promast 88
COC(=O)c1sc(NC(=O)CSc2nc3cccnc3n2C2CCCCC2)nc1C	Lmaj promast 61
CCN1CCN(c2nc(-c3ccccc3)nc3ccccc23)CC1	none
O=C1c2cccc3c([N+](=O)[O-])ccc(c23)C(=O)N1c1ccccn1	HCT116 bCat-KO 1.6, PTEN del growth 1.4, Lmaj promast 100
O=C(COc1ccc(S(=O)(=O)NC2CCCCC2)cc1Cl)Nc1ccc2c(c1)OCO2	none
CCCOc1cccc(C(=O)NC(=S)Nc2cccc(NC(=O)c3ccccc3Cl)c2)c1	Lmaj promast 97.1
Cc1ccc2c(c1)[C@@H]1CN(C)CC[C@@H]1N2S(=O)(=O)c1ccc([N+](=O)[O-])cc1	none
Cc1ccc(-c2c[n+](CC(=O)N3c4ccccc4Sc4ccccc43)c3n2CCC3)cc1	Lmaj promast 96
CCc1nnc(NC(=O)c2ccc3ccccc3n2)s1	Lmaj promast 55.9 (no result: HCT116 bCat-KO, PTEN del growth)
CC1CCCN(CCC(=O)Nc2ccc(Br)cc2)C1 (stereo not drawn)	Lmaj promast 53.0
Cc1ccc(-c2nnn3c2nc(NCCc2ccc(S(N)(=O)=O)cc2)c2ccccc23)cc1	Lmaj promast 72.6
O=C(NCCNC1CCN(Cc2ccccc2)CC1)c1cccs1	Lmaj promast 88
C/C(=N/N=C1/NC(=O)CC(C(=O)Nc2ccccc2)S1)c1cccs1 (stereo not drawn)	Lmaj promast 78
CC1(C)CC(CCNC(=O)CCl)(c2ccccc2)CCO1 (stereo not drawn)	none (no result: Autophagy mod, HCT116 bCat-KO, PTEN del growth, Lmaj promast)
O=C(CCCc1ccccc1)N1CCN(c2ccc([N+](=O)[O-])cc2)CC1	Lmaj promast 58
CC(=O)Nc1ccc(N=Cc2c(O)c(C(=O)Nc3ccccc3)cc3ccccc23)cc1	none (no result: HCT116 bCat-KO, PTEN del growth)
CCCC1=[N+](CC(=O)c2ccccc2)CCn2c(C)ccc21	Lmaj promast 90
